Measurements reported in ChEMBL document CHEMBL1132157 (J Med Chem, 1999).
pEC50, pIC50: −log10 of the molar value.

Experiments:
[1] = Ratio of IC50 for human 5-HT1B to human 5-HT1D receptors
[2] = molecular target: 5-hydroxytryptamine receptor 2A (Homo sapiens, UniProt P28223); assay: Compound was tested for the displacement of [3H]5-HT binding to cloned human 5-hydroxytryptamine 2A receptor stably expressed in CHO cells; format: cell-based
[3] = molecular target: 5-hydroxytryptamine receptor 1E (Homo sapiens, UniProt P28566); assay: Compound was tested for the displacement of [3H]5-HT binding to cloned human 5-hydroxytryptamine 1E receptor stably expressed in CHO cells; format: cell-based
5-hydroxytryptamine receptor 1E, sequence (P28566 whole entry): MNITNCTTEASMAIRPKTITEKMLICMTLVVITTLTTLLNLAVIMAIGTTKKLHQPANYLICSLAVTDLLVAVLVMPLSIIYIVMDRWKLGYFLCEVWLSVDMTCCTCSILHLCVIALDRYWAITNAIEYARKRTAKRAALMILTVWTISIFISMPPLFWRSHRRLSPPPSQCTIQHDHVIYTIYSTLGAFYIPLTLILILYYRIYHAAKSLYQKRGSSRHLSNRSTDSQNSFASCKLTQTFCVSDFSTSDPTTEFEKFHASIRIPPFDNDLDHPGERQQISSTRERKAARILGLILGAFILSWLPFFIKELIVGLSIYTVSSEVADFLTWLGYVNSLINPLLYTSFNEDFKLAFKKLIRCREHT

[4] = molecular target: 5-hydroxytryptamine receptor 1B (Homo sapiens, UniProt P28222); assay: Displacement of [3H]5-HT binding to cloned 5-hydroxytryptamine 1B receptor stably expressed in CHO cells; format: cell-based
5-hydroxytryptamine receptor 1B, sequence (P28222 whole entry): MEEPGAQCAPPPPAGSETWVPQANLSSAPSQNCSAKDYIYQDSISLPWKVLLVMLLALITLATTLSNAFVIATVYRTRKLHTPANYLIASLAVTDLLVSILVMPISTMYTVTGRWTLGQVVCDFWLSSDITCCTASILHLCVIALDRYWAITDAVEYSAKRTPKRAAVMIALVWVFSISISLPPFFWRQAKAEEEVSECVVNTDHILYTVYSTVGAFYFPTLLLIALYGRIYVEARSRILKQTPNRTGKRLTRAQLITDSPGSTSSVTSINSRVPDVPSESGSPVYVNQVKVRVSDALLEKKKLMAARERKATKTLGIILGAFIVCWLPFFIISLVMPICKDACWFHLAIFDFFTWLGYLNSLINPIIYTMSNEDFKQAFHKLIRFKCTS
Procedure, shortened: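 Membranes from thawed CHO cells with human 5-HT1B or 5-HT1D, washed in 50 mM Tris-HCl pH 7.7, preincubated 10 min at 37 °C to remove endogenous 5-HT. Buffer holds 0.1% ascorbate, 10 μM pargyline and 4 mM CaCl2. Uses 2.0 nM [3H]5-HT, 30 min at 37 °C; 10 μM 5-HT defines nonspecific binding. Filtration; IC50 by nonlinear regression; duplicates, 2–5 occasions.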

[5] = molecular target: 5-hydroxytryptamine receptor 5A (Homo sapiens, UniProt P47898); assay: Compound was tested for the displacement of [3H]5-HT binding to cloned human 5-hydroxytryptamine 5A receptor stably expressed in CHO cells; format: cell-based
5-hydroxytryptamine receptor 5A, sequence (P47898 whole entry): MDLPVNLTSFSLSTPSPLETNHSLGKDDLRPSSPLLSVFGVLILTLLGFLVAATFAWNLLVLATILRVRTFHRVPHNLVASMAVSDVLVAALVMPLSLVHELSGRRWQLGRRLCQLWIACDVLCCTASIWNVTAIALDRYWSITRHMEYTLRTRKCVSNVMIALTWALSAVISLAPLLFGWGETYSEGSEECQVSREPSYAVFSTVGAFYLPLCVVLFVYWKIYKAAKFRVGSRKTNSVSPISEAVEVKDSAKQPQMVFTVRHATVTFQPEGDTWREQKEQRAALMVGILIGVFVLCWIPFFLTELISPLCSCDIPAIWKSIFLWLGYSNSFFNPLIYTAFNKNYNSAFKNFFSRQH

[6] = molecular target: 5-hydroxytryptamine receptor 1D (Homo sapiens, UniProt P28221); assay: Agonist-induced [35S]- GTPgammaS binding in CHO cells stably transfected with 5-hydroxytryptamine 1D receptor; format: cell-based
5-hydroxytryptamine receptor 1D, sequence (P28221 whole entry): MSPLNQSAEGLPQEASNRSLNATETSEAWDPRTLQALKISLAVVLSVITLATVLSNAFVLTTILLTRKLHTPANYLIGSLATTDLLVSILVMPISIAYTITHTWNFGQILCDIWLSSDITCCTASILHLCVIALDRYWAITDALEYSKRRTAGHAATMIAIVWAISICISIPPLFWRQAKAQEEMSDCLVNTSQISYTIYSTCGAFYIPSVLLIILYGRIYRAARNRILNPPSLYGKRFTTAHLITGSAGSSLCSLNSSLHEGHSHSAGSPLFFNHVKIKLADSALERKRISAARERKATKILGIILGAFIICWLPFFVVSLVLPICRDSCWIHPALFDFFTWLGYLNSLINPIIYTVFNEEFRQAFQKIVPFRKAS
Procedure, shortened: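 Membranes from thawed CHO cells with human 5-HT1D, prepared in ice-cold 20 mM Hepes/EDTA at pH 7.4, spun at 40000g. Assay buffer: 100 mM NaCl, 10 mM MgCl2, 0.1% ascorbate, 10 μM pargyline. GDP 100 μM plus drug, 20 min at 30 °C, then ice 15 min. Then 100 pM [35S]GTPγS, 30 min at 30 °C, filtration. Emax is taken as % of maximal 5-HT response; duplicates, 2–5 occasions.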

[7] = molecular target: 5-hydroxytryptamine receptor 7 (Rattus norvegicus, UniProt P32305); assay: Compound was tested for the displacement of [3H]5-HT binding to cloned rat 5-hydroxytryptamine 7 receptor stably expressed in CHO cells; format: cell-based
5-hydroxytryptamine receptor 7, sequence (P32305 whole entry): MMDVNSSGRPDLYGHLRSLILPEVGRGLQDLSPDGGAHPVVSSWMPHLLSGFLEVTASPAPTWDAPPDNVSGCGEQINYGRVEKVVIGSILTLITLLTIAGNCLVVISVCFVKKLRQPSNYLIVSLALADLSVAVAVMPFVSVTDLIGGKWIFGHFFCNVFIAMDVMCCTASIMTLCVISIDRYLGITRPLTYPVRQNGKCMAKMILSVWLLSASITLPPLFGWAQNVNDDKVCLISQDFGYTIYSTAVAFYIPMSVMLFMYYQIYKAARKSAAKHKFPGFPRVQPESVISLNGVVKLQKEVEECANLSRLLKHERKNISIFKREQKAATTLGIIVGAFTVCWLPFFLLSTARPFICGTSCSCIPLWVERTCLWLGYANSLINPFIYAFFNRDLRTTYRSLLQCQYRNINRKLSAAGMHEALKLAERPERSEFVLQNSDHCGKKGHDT

[8] = molecular target: T1, 5-hydroxytryptamine receptor 1A (Homo sapiens, UniProt P08908); assay: Compound was tested for the displacement of [3H]5-HT binding to cloned 5-hydroxytryptamine 1A receptor stably expressed in CHO cells; format: cell-based
T1 sequence (P08908 whole entry): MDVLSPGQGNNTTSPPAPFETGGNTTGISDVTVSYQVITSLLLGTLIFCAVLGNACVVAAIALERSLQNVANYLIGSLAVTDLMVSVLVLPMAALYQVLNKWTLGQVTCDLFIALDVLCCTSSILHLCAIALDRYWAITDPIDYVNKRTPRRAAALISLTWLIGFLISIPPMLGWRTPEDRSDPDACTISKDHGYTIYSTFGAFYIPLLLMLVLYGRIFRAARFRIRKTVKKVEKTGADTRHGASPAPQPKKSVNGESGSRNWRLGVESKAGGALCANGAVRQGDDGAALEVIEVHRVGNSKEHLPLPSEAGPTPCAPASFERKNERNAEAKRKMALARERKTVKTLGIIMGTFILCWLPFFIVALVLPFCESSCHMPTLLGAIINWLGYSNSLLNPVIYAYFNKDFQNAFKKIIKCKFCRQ

[9] = molecular target: 5-hydroxytryptamine receptor 6 (Rattus norvegicus, UniProt P31388); assay: Compound was tested for the displacement of [3H]5-HT binding to cloned rat 5-hydroxytryptamine 6 receptor stably expressed in CHO cells; format: cell-based
5-hydroxytryptamine receptor 6, sequence (P31388 whole entry): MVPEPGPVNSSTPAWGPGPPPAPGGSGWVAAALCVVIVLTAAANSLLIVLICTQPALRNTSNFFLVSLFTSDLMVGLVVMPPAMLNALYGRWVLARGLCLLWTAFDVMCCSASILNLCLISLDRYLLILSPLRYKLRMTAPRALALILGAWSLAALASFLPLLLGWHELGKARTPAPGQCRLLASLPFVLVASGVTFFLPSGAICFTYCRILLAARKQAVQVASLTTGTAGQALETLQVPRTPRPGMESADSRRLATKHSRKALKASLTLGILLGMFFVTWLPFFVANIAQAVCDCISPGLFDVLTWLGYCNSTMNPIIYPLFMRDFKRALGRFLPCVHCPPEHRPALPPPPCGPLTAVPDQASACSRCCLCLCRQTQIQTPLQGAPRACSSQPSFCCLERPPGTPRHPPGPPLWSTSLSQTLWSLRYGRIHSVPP

[10] = molecular target: T2, 5-hydroxytryptamine receptor 1F (Homo sapiens, UniProt P30939); assay: Compound was tested for the displacement of [3H]5-HT binding to cloned human 5-hydroxytryptamine 1F receptor stably expressed in CHO cells; format: cell-based
T2 sequence (P30939 whole entry): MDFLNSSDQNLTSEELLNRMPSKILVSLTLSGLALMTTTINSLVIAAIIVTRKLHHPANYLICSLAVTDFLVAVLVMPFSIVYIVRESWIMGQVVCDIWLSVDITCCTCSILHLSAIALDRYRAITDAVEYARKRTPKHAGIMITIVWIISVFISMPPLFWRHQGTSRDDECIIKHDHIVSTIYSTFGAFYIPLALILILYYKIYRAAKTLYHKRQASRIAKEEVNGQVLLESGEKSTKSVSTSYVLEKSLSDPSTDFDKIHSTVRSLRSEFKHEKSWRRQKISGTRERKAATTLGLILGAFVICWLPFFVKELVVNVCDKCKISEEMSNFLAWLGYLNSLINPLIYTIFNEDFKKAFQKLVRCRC

5-hydroxytryptamine receptor 2A, sequence (P28223 whole entry): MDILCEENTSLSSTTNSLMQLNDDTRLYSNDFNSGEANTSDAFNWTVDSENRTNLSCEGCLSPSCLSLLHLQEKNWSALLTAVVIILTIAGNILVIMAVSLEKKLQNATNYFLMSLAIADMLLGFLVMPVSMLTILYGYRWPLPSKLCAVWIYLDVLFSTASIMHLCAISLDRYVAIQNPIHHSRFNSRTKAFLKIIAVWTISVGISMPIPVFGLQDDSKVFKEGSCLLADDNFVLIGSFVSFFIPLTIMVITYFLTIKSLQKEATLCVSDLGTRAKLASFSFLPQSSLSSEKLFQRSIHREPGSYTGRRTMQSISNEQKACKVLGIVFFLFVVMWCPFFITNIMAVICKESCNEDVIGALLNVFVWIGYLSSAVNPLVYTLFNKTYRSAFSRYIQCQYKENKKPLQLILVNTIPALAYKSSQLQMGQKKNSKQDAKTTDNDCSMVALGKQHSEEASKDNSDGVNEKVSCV

With OC[C@H](NC1CCN(CCCc2c[nH]c3ccc(-n4cnnc4)cc23)CC1)c1ccc(F)cc1 the Selectivity [1] was 170, the pIC50 [2] was 5.96 and the pIC50 [3] was < 5.00. The pIC50 [4] was 6.82, the pIC50 [5] was < 5.00 and the pEC50 [6] was 9.10. For the same molecule, the pIC50 [7] was 6.27, the pIC50 [8] was 7.18 and the pIC50 [9] was < 5.00. The pIC50 [10] was < 5.00.
